Compounds with a hit are over-represented: about 2.9% of the library has one in this group of screens.
rRNA inh HTS = inhibits bacterial ribosomal RNA function over humanized ribosomes. AID 720706. hit rate 1.6% among 350,000. E. coli WT GFP vs humanized-ribosome RFP mutants, fluorescence, 24 h; active compounds read low; DMSO median 0, no signal -100. GFP signal change (wild-type ribosome), % (no concentration beside the values);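 active = significant combined selectivity score with lowered wild-type GFP, culture density cut under 30%, mutant RFP and density less affected; inactive = any of these conditions unmet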
PglD DTNB = inhibitors of Campylobacter jejuni PglD acetyltransferase; inhibition, % at 12.5 µM; AID 602405; hit rate 0.098% among 360,000; purified PglD enzyme, DTNB colorimetric CoA detection; in the data active = inhibition above about 16%, passing the limit was not always enough; inconclusive = no clear call, values can overlap the other calls
PGC1a acetyl inh = lowers PGC1a acetylation signal in U2OS cells; AID 651687; AlphaScreen anti-acetyl-lysine; with virally co-expressed GCN5 acetyltransferase; inhibition, % at 15.6 µM; hit rate 0.17% among 350,000;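 active = every replicate shows inhibition of at least 40%; inconclusive = mean inhibition at least 40% but some replicate below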;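 note: 0% = neutral control wells and 100% = positive control wells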
FGF22 binding-1 = FGF22 (human) thermal shift binding; hit rate 1.5% among 340,000; Q9HCT0; recombinant FGF22 thermal shift, SYPRO orange fluorescence; percent of sucrose octasulfate shift, DMSO zero; activity (Tm shift, normalised), % at 9.99 µM;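 active = mean Tm shift, scaled 0 neutral to 100 positive control, at about 1.3% or above, every replicate too, limit read from the data; inconclusive = no clear call, values can overlap the other calls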
Target sequence (Q9HCT0 whole entry, looked up): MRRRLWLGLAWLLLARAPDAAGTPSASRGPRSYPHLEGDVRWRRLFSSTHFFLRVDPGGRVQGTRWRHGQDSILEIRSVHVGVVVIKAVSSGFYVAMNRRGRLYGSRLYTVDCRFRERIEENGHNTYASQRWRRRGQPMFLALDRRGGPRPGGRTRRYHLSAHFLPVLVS
Cneo AK release = Cryptococcus neoformans lysis via adenylate kinase release; C. neoformans lysis, adenylate kinase release luminescence, 4 h; normalised: neutral wells 0, clomiphene wells 100; lysis activity, % at 15 µM; hit rate 0.2% among 360,000; AID 651654;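 active = mean lysis activity across replicates of at least 80%, whatever share of replicates individually reach that level; inactive = mean lysis activity below 80%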
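Assay system: log-phase C. neoformans yeast / Quantity: yeast cell density of 5 × 10^6 cells/mL / Medium: fresh YPD growth medium / Compound: single dose / Timing: static 4 h at 37 °C with compound, 1 h detection / Measured by: adenylate kinase release luminescence / Read-out: lysis from increased AK signal / Benchmarks: Clomiphene as positive lysis control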
Vif imaging = inhibitors of HIV Vif; hit rate 0.35% among 340,000; HEK293T cells, Vif self-association by quenched fluorescence, imaging, 24 h; AID 602346; inhibition, % at 7.49 µM; in the data active = inhibition above about 50%, passing the limit was not always enough; inconclusive = no clear call, values can overlap the other calls; inactive = below about 31%
FGF22 binding-2 = binds human FGF22 shifting its melting temperature. AID 720646. shares compounds with FGF22 binding-1. thermal shift activity, °C (ΔTm) at 38 µM. hit rate 2% among 1,000. recombinant FGF22 thermal shift, SYPRO orange fluorescence;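 active = fitted rise in melting shift crosses a set limit at or below the top valid dose tested; inconclusive = flat fit at mid-level activity, or a poor quality fit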
SYPRO no-protein = counter-screen for FGF22 binders: compound-only thermal shift, no protein; shares compounds with FGF22 binding-1; compound-only SYPRO orange thermal shift counter-screen; AC50, µM (titrated, usually from 38 µM); hit rate 2% among 1,000; AID 743019;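 active = rising signal whose fitted curve reaches the 0.54 level within the top valid dose, showing a melting point, actives reach about 13 µM in these data; inactive = the rest, including activity in the opposite direction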; note: value is where the raw curve crosses a fixed level and not half-maximal
COX5a expr inh = inhibitors of PGC-1a target COX5a expression in C2C12 myotubes; C2C12 myotubes PGC-1a adenovirus, COX5a qPCR; shares compounds with PGC1a acetyl inh; maximal activity, %; 45 tested, under 10 active; AID 743461;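 active = fitted dose curve reaching 40% activity at or below the highest valid dose tested; inconclusive = flat fit between 30% and 70%, or an unusable fit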
AID743468 = change in PGC-1a target gene PDK4 expression, dose response, C2C12 myotubes, RT-qPCR, cherry-pick; shares compounds with PGC1a acetyl inh; PGC-1a adenovirus, PDK4 mRNA qPCR; PDK4 expression increase, % at 19.5 µM; 45 tested, under 10 active; AID 743468;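 active = fitted curve reaching a 40% PDK4 expression rise at or below the top valid tested dose; inconclusive = no clear call, values can overlap the other calls; inactive = the rest, including shifts the wrong way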
AID977621 = growth inhibition of wild-type GFP E. coli, dose response, H69 mutant RFP, cherry-pick; shares compounds with rRNA inh HTS; E. coli wild-type GFP strain growth, fluorescence, 24 h; activity change, negative = inhibition at 50 µM; 1,900 tested, under 10 active; AID 977621;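 active = Wild-type ribosome reporter drop at least double the humanized mutant ribosome reporter drop, growth loss under a set limit; inconclusive = no clear call, values can overlap the other calls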;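 note: wild-type GFP and H69 mutant RFP strains grown together 50/50 in each well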
Numbers without * were called inactive; ! = not active in a repeat.

`O=C(c1cccc2ccccc12)C1CCCN(Cc2ccon2)C1` (configuration not stated) gave rRNA inh HTS -8, PglD DTNB -1, PGC1a acetyl inh -2, FGF22 binding-1 2.2*, Cneo AK release 1, Vif imaging 2, FGF22 binding-2 -0.008 and SYPRO no-protein inactive.
`COC(=O)[C@H]1[C@H](CO)[C@H]2Cn3c(ccc(/C=C/c4ccccc4)c3=O)[C@@H]1N2CC1CCCC1` gave rRNA inh HTS -21, PglD DTNB -2, PGC1a acetyl inh -5, FGF22 binding-1 0 and Cneo AK release -2.
For C[C@H]1CN([C@@H](C)CO)C(=O)c2c(c3ccccc3n2C)-c2ccccc2CO[C@@H]1CN(C)C(=O)Oc1ccccc1 the results were rRNA inh HTS 0 and PGC1a acetyl inh -2.
`O=C1NC(=O)C(=Cc2cc([N+](=O)[O-])ccc2N2CCCCC2)C(=O)N1` gave rRNA inh HTS -40, PglD DTNB 4, PGC1a acetyl inh -5, FGF22 binding-1 0, Cneo AK release 2 and Vif imaging 59*.
CC(=O)/C=C/c1ccccc1 was read as rRNA inh HTS 6, PglD DTNB -9, PGC1a acetyl inh 3, FGF22 binding-1 0, Cneo AK release 3 and Vif imaging 2.
CCOC(=O)c1c(C)n(Cc2ccccc2)c2ccc(O)cc12 was read as rRNA inh HTS -27*, PGC1a acetyl inh -2, FGF22 binding-1 0, Vif imaging -16 and AID977621 -16.
For Cc1cccc(Cn2cc(C=O)c3ccccc32)c1 the results were rRNA inh HTS -13, PglD DTNB -2, PGC1a acetyl inh 0, FGF22 binding-1 0, Cneo AK release -1 and Vif imaging 13.
C[C@]12CCC(=O)C=C1CC[C@@H]1[C@@H]2CC[C@]2(C)C(=O)CC[C@@H]12 was read as rRNA inh HTS -26, PglD DTNB 3, PGC1a acetyl inh -12, FGF22 binding-1 0, Cneo AK release -9 and Vif imaging 3.
Screening Cc1ccc(S(=O)(=O)N(C)C[C@@H]2Oc3cc(Br)ccc3S(=O)(=O)N([C@@H](C)CO)C[C@H]2C)cc1 returned rRNA inh HTS 2, PglD DTNB -2, PGC1a acetyl inh -25, FGF22 binding-1 2.2*, Cneo AK release 5, FGF22 binding-2 -0.038 and SYPRO no-protein inactive.
Screening Cc1c(N=Nc2c(O)[nH]c(=S)[nH]c2=O)c(=O)n(-c2ccccc2)n1C returned PglD DTNB -1, PGC1a acetyl inh -2, Cneo AK release 2 and Vif imaging 2.
For CCCCCCC(=O)c1c(O)n(-c2ccc(OC)cc2)c(=O)[nH]c1=O (tested in a mixture with another compound) the results were rRNA inh HTS -20*, FGF22 binding-1 0 and Vif imaging -10.
`CCOC(=O)[C@]12Cc3ccccc3[C@H]1N(C)C(=O)c1cc(OC)ccc12` gave rRNA inh HTS -20*, FGF22 binding-1 0 and AID977621 -16.
CCCCn1c(NS(=O)(=O)c2ccc(C)cc2)c(C(=O)OCC)c2nc3ccccc3nc21 was read as rRNA inh HTS -22*, PglD DTNB 7, PGC1a acetyl inh 5, FGF22 binding-1 0, Cneo AK release 2, Vif imaging 6 and AID977621 inconclusive.
For C[C@]12CCC3C(CC[C@H]4C[C@@H](O)CC[C@]34C)[C@H]1CC[C@H]2O (some centres not stated) the results were rRNA inh HTS -20*, PglD DTNB -7, PGC1a acetyl inh 7, FGF22 binding-1 0, Cneo AK release -1, Vif imaging 6 and AID977621 -26.
Screening CCOC(=O)c1nc2ccccc2c(=O)n1-c1ccc(C)cc1 returned PglD DTNB -6, PGC1a acetyl inh 1, Cneo AK release -1 and Vif imaging 9.
CCn1nc(/C=C/c2ccccc2)nc2c(=O)n(C)c(=O)nc1-2 was read as rRNA inh HTS -46, PGC1a acetyl inh 69*, FGF22 binding-1 0, Vif imaging 8, COX5a expr inh -56 and AID743468 -55.
COc1cccc(-c2ccc3n(c2=O)C[C@@H]2[C@@H](CO)[C@H](C(=O)O)[C@H]3N2Cc2ccccc2F)c1 was read as rRNA inh HTS 3.
CC(=O)OC1N=C(c2ccccc2Cl)c2cc(Br)ccc2NC1=O (configuration not stated) was read as rRNA inh HTS -20*, FGF22 binding-1 0, Vif imaging 3 and AID977621 -14.
`CCCNS(=O)(=O)c1ccc(OCC(=O)N2CCN(Cc3ccc4c(c3)OCO4)CC2)c(C)c1` gave rRNA inh HTS -2, FGF22 binding-1 0 and Vif imaging -16.
`CCCNC(=O)[C@H]1[C@H](CO)[C@H]2Cn3c(cccc3=O)[C@H]2N1C` gave rRNA inh HTS 2, PglD DTNB 0, FGF22 binding-1 0 and Cneo AK release 3.
O=C(c1ccc(C(F)(F)F)cc1)C1CCCN(Cc2ccncc2)C1 (configuration not stated) was read as rRNA inh HTS -7, PGC1a acetyl inh 12, FGF22 binding-1 0 and Vif imaging -12.
